Reference: ChEMBL document CHEMBL2074217, “Differences in the transport of the antiepileptic drugs phenytoin, levetiracetam and carbamazepine by human and mouse P-glycoprotein” (Neuropharmacology, 2006)

How the values were obtained:
Type in all cases: functional, cell-based
[1] = biological target: T1, ATP-dependent translocase ABCB1 (Mus musculus, UniProt P21447); assay: TP_TRANSPORTER: transcellular transport in mdr1a-expressing LLC-PK1 cells; settings: pig
Method in brief: (§1)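 Polarized monolayers of LLC-PK1 pig kidney cells transfected with human MDR1, mouse mdr1a or mouse mdr1b cDNA, paired with wildtype LLC-PK1 monolayers. Directional transport across the monolayer was expressed as a transport ratio. The Pgp inhibitor PSC833 was used to test whether transport was Pgp-specific. Cyclosporin A served as the positive-control Pgp substrate.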

[2] = biological target: T2, ATP-dependent translocase ABCB1 (Homo sapiens, UniProt P08183); assay: TP_TRANSPORTER: transcellular transport in MDR1-expressing LLC-PK1 cells; settings: pig; method in brief: as §1
T2 sequence (P08183 whole entry): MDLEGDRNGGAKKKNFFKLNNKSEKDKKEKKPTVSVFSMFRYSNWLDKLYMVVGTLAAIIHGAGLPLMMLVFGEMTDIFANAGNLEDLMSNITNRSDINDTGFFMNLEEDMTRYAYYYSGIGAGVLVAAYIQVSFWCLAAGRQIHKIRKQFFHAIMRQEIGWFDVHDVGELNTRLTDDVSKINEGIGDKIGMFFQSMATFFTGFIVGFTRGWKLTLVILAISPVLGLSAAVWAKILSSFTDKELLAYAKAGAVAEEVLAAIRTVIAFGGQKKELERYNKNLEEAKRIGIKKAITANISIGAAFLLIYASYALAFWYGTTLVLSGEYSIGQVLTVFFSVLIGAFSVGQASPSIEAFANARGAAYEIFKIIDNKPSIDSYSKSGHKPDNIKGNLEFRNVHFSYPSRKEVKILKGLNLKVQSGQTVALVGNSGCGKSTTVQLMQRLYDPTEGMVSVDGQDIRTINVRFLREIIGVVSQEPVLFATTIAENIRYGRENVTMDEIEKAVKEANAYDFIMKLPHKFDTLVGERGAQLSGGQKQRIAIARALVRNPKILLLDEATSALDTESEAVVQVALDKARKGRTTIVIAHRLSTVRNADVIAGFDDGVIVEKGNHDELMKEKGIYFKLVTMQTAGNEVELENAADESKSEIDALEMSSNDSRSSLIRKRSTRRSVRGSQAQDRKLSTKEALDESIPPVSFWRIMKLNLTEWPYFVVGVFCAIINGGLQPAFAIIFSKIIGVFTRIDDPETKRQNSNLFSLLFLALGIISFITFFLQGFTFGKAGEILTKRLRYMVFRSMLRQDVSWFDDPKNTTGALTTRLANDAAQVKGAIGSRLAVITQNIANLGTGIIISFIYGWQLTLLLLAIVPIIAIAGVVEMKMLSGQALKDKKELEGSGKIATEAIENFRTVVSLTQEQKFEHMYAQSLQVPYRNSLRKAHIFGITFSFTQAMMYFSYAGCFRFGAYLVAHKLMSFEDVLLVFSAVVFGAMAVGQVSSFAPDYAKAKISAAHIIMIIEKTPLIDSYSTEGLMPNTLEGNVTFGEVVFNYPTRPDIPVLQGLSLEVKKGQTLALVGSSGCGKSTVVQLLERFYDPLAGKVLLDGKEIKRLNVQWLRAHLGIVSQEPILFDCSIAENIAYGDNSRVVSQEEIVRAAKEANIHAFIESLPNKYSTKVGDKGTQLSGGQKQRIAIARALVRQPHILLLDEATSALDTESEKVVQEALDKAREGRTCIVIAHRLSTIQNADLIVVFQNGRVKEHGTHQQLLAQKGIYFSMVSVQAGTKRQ

[3] = biological target: ATP-dependent translocase ABCB1 (Mus musculus, UniProt P06795); assay: TP_TRANSPORTER: transcellular transport in mdr1b-expressing LLC-PK1 cells; settings: pig; method in brief: as §1
Chain of ATP-dependent translocase ABCB1 (Mus musculus, UniProt P06795) (P06795 whole entry): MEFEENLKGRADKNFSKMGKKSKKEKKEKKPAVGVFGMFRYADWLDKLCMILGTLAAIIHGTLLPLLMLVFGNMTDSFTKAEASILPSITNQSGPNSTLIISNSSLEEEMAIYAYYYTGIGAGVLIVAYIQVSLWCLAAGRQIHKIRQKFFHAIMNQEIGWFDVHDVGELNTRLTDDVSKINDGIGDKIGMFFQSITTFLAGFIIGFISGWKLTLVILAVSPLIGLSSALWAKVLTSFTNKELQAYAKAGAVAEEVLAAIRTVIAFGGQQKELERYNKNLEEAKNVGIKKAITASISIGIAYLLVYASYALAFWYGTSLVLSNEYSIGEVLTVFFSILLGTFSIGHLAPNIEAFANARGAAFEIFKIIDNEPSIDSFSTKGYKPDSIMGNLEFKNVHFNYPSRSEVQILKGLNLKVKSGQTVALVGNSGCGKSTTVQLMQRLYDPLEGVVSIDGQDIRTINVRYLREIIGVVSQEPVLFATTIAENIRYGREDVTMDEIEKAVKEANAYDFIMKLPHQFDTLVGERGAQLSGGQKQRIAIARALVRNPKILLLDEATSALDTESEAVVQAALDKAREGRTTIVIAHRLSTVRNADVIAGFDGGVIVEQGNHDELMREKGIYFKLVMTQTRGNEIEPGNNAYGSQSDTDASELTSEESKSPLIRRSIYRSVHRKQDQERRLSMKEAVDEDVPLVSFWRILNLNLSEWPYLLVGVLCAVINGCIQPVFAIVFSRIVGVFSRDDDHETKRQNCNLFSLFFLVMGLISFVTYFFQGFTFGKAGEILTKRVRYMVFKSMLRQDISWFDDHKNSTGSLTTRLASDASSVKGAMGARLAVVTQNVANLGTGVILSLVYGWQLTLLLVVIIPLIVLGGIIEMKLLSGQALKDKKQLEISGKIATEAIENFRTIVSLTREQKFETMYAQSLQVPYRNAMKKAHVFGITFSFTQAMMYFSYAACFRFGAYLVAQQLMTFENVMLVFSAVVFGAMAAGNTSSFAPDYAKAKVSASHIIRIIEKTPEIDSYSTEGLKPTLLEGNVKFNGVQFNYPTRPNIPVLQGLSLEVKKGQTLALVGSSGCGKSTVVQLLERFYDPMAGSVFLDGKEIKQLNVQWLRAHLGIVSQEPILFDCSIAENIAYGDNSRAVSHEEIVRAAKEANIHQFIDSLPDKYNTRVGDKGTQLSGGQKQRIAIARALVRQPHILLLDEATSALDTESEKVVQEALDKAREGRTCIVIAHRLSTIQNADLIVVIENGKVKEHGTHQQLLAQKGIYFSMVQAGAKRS

[4] = biological target: ATP-binding cassette sub-family C member 2 (Homo sapiens, UniProt Q92887); assay: TP_TRANSPORTER: transcellular transport in MRP2-expressing MDCKII cells; settings: dog, mdck-ii
Method in brief: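 Directional transcellular transport was measured across polarized MDCKII monolayers transfected with human MRP2 cDNA and compared with wildtype MDCKII cells. Vinblastine served as the reference MRP2 substrate. The read-out was the transport ratio (TR).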

[5] = biological target: T2, ATP-dependent translocase ABCB1; assay: TP_TRANSPORTER: inhibition of cyclosporin A transcellular transport by tariquidar at a concentration of 0.2uM in MDR1-expressing MDCKII cells; settings: dog, mdck-ii
[6] = biological target: T2, ATP-dependent translocase ABCB1; assay: TP_TRANSPORTER: inhibition of cyclosporin A transcellular transport by carbamazapine 224 uM in MDR1-expressing LLC-PK1 cells; settings: pig, llc-pk1, 224 µM
[7] = biological target: T1, ATP-dependent translocase ABCB1; assay: TP_TRANSPORTER: inhibition of cyclosporin A transcellular transport by carbamazepine at a concentration of 224uM in mdr1a-expressing LLC-PK1 cells; settings: pig, llc-pk1, 224 µM
[8] = biological target: T2, ATP-dependent translocase ABCB1; assay: TP_TRANSPORTER: inhibition of cyclosporin A transcellular transport by PSC833 at a concentration of 30uM in MDR1-expressing MDCKII cells; settings: dog, mdck-ii
[9] = biological target: T1, ATP-dependent translocase ABCB1; assay: TP_TRANSPORTER: inhibition of phenytoin transcellular transport by PSC833 at a concentration of 30uM in mdr1a-expressing LLC-PK1 cells; settings: pig, llc-pk1, 30 µM
[10] = biological target: T1, ATP-dependent translocase ABCB1; assay: TP_TRANSPORTER: inhibition of levetiracetam transcellular transport by PSC833 at a concentration of 30uM in mdr1a-expressing LLC-PK1 cells; settings: pig, llc-pk1, 30 µM
[11] = biological target: T1, ATP-dependent translocase ABCB1; assay: TP_TRANSPORTER: inhibition of cyclosporin A transcellular transport by PSC833 at a concentration of 30uM in mdr1a-expressing LLC-PK1 cells; settings: pig, llc-pk1, 30 µM

T1 sequence (P21447 whole entry): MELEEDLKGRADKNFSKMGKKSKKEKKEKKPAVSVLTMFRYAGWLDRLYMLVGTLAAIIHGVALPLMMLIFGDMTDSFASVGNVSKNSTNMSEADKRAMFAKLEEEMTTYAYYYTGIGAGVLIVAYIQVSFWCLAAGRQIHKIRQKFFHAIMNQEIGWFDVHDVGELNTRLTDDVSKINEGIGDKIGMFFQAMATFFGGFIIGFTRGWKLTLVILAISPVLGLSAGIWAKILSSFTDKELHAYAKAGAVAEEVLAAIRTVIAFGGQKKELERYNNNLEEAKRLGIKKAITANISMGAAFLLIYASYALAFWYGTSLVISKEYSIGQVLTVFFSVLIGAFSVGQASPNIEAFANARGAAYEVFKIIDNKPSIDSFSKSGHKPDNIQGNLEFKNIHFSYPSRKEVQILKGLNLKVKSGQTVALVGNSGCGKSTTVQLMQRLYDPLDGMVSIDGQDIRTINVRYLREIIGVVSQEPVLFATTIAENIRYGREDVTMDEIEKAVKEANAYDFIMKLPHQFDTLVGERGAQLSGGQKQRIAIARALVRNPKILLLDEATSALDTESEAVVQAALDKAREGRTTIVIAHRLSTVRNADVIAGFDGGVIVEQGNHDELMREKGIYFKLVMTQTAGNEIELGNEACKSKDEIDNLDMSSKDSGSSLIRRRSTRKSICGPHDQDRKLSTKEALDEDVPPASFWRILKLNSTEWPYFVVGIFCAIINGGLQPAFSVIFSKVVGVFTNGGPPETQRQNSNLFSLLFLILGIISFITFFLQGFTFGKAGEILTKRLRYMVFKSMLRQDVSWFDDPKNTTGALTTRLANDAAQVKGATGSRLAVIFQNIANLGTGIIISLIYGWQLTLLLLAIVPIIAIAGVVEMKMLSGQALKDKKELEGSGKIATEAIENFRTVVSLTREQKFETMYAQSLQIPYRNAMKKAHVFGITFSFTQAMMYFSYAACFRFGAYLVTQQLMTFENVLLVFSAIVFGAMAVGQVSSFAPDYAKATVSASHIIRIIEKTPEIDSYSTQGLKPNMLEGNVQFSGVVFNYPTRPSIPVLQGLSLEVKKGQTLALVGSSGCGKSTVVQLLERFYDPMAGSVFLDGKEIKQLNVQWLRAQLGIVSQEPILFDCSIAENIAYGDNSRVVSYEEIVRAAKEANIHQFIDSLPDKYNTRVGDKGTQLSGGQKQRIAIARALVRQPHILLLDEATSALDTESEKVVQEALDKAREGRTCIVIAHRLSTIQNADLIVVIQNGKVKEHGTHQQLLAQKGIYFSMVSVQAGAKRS

Structure (SMILES) | Activity [1] | Activity [2] | Activity [3] | Activity [4] | also measured
CC[C@@H](C(N)=O)N1CCCC1=O | substrate [+] | is not a substrate [-] | is not a substrate [-] | is not a substrate [-] | 
COc1cc2c(cc1OC)CN(CCc1ccc(NC(=O)c3cc(OC)c(OC)cc3NC(=O)c3cnc4ccccc4c3)cc1)CC2 |  |  |  |  | Activity [5]: inhibitor [+]
NC(=O)N1c2ccccc2C=Cc2ccccc21 [CARBAMAZEPINE] | is not a substrate [-] | is not a substrate [-] | is not a substrate [-] |  | Activity [6]: is not a inhibitor [-]; Activity [7]: is not an inhibitor [-]
O=C1NC(=O)C(c2ccccc2)(c2ccccc2)N1 [PHENYTOIN] | substrate [+] | is not a substrate [-] | is not a substrate [-] | substrate [+] | 
C/C=C/C[C@@H](C)C(=O)[C@H]1C(=O)N[C@@H](C(C)C)C(=O)N(C)CC(=O)N(C)[C@@H](CC(C)C)C(=O)N[C@@H](C(C)C)C(=O)N(C)[C@@H](CC(C)C)C(=O)N[C@@H](C)C(=O)N[C@H](C)C(=O)N(C)[C@@H](CC(C)C)C(=O)N(C)[C@@H](CC(C)C)C(=O)N(C)[C@@H](C(C)C)C(=O)N1C [VALSPODAR] |  |  |  |  | Activity [8]: inhibitor [+]; Activity [9]: inhibitor [+]; Activity [10]: inhibitor [+]; Activity [11]: inhibitor [+]
CC[C@]1(O)C[C@@H]2CN(CCc3c([nH]c4ccccc34)[C@@](C(=O)OC)(c3cc4c(cc3OC)N(C)[C@H]3[C@@](O)(C(=O)OC)[C@H](OC(C)=O)[C@]5(CC)C=CCN6CC[C@]43[C@@H]65)C2)C1 [VINBLASTINE] |  |  |  | substrate [+] | 
